Assay results reported in ChEMBL document CHEMBL1255404, “Spread of OXA-48-encoding plasmid in Turkey and beyond” (2010).
Converted amounts (≈) assume the structure as drawn.

Columns and labels:
Type in all cases: functional
Escherichia coli [1] = test: Antimicrobial activity against Escherichia coli isolate J53 harboring pBEL containing beta-lactamase OXA-48 located within transposon Tn1999.2 by Etest method in presence of beta-lactamase inhibitor clavulanic acid
Outline: (§1)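 β-Lactam MICs read with Etest strips. Strains are E. coli J53 recipient and J53 transconjugants carrying OXA-48-positive plasmids recovered from clinical enterobacterial isolates.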

Escherichia coli [2] = test: Antimicrobial activity against Escherichia coli isolate J53 harboring pI-1 containing beta-lactamase OXA-48 located within transposon Tn1999.2 by Etest method; outline: as §1
Klebsiella pneumoniae [3] = test: Antimicrobial activity against Klebsiella pneumoniae isolate KpE expressing beta-lactamase OXA-48 and CTX-M-15 by Etest method in presence of beta-lactamase inhibitor clavulanic acid
Outline: (§2)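 MICs of β-lactams read from Etest strips. The test organisms are carbapenem-resistant, OXA-48-positive clinical Enterobacteriaceae isolates recovered from Turkey, Lebanon, Egypt, France and Belgium.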

Klebsiella pneumoniae [4] = test: Antimicrobial activity against Klebsiella pneumoniae isolate KpL expressing beta-lactamase OXA-48 by Etest method
Escherichia coli [5] = test: Antimicrobial activity against Escherichia coli isolate J53 harboring pEnc1 containing beta-lactamase OXA-48 located within transposon Tn1999 by Etest method; outline: as §1
Escherichia coli [6] = test: Antimicrobial activity against Escherichia coli isolate TOP10 harboring pBIC containing beta-lactamase OXA-48 located within transposon Tn1999.2 by Etest method in presence of beta-lactamase inhibitor clavulanic acid
Outline: (§3)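 β-Lactam MICs read with Etest strips. Strains are E. coli TOP10 host and TOP10 transformants made with plasmid DNA extract when conjugation failed. Transformants were selected on LB agar with ticarcillin 50 μg/ml.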

Escherichia coli [7] = test: Antimicrobial activity against Escherichia coli isolate J53 harboring p6A containing beta-lactamase OXA-48 located within transposon Tn1999 by Etest method; outline: as §1
Klebsiella pneumoniae [8] = test: Antimicrobial activity against Klebsiella pneumoniae isolate KpI-2 expressing beta-lactamase OXA-48 and CTX-M-15 by Etest method in presence of beta-lactamase inhibitor clavulanic acid; outline: as §2
Klebsiella pneumoniae [9] = test: Antimicrobial activity against Klebsiella pneumoniae isolate KpB expressing OXA-48 and CTX-M-15 by Etest method in presence of beta-lactamase inhibitor clavulanic acid; outline: as §2
Klebsiella pneumoniae [10] = test: Antimicrobial activity against Klebsiella pneumoniae isolate Kp6A expressing beta-lactamase OXA-48 and TEM-150 by Etest method
Enterobacter cloacae [11] = test: Antimicrobial activity against Enterobacter cloacae isolate 1 expressing beta-lactamase OXA-48 and SHV-5 by Etest method
Escherichia coli [12] = test: Antimicrobial activity against Escherichia coli isolate J53 harboring pCF containing beta-lactamase OXA-48 located within transposon Tn1999 by Etest method in presence of beta-lactamase inhibitor clavulanic acid; outline: as §1
Escherichia coli [13] = test: Antimicrobial activity against Escherichia coli isolate J53 harboring pBb containing beta-lactamase OXA-48 located within transposon Tn1999.2 by Etest method in presence of beta-lactamase inhibitor clavulanic acid; outline: as §1
Klebsiella pneumoniae [14] = test: Antimicrobial activity against Klebsiella pneumoniae isolate Kp4A expressing beta-lactamase OXA-48 and CTX-M-15 by Etest method in presence of beta-lactamase inhibitor clavulanic acid; outline: as §2
Escherichia coli [15] = test: Antimicrobial activity against Escherichia coli isolate J53 harboring p3A containing beta-lactamase OXA-48 located within transposon Tn1999 by Etest method in presence of beta-lactamase inhibitor clavulanic acid; outline: as §1
Escherichia coli [16] = test: Antimicrobial activity against Escherichia coli isolate J53 harboring pI-1 containing beta-lactamase OXA-48 located within transposon Tn1999.2 by Etest method in presence of beta-lactamase inhibitor clavulanic acid; outline: as §1
Citrobacter freundii [17] = test: Antimicrobial activity against Citrobacter freundii isolate expressing beta-lactamase OXA-48 by Etest method
Klebsiella pneumoniae [18] = test: Antimicrobial activity against Klebsiella pneumoniae isolate Kp3A expressing beta-lactamase OXA-48 by Etest method in presence of beta-lactamase inhibitor clavulanic acid; outline: as §2
Citrobacter freundii [19] = test: Antimicrobial activity against Citrobacter freundii isolate expressing beta-lactamase OXA-48 by Etest method in presence of beta-lactamase inhibitor clavulanic acid; outline: as §2
Klebsiella pneumoniae [20] = test: Antimicrobial activity against Klebsiella pneumoniae isolate Kp7A expressing beta-lactamase OXA-48 by Etest method; outline: as §2
Escherichia coli [21] = test: Antimicrobial activity against Escherichia coli isolate TOP10 by Etest method; outline: as §3
Klebsiella pneumoniae [22] = test: Antimicrobial activity against Klebsiella pneumoniae isolate KpB expressing OXA-48 and CTX-M-15 by Etest method
Escherichia coli [23] = test: Antimicrobial activity against Escherichia coli isolate J53 harboring p4A containing beta-lactamase OXA-48 located within transposon Tn1999 by Etest method; outline: as §1
Escherichia coli [24] = test: Antimicrobial activity against Escherichia coli isolate J53 by Etest method; outline: as §1
Escherichia coli [25] = test: Antimicrobial activity against Escherichia coli isolate J53 harboring pEcA containing beta-lactamase OXA-48 located within transposon Tn1999.2 by Etest method in presence of beta-lactamase inhibitor clavulanic acid; outline: as §1
Klebsiella pneumoniae [26] = test: Antimicrobial activity against Klebsiella pneumoniae isolate KpI-2 expressing beta-lactamase OXA-48 and CTX-M-15 by Etest method
Klebsiella pneumoniae [27] = test: Antimicrobial activity against Klebsiella pneumoniae isolate Kp5A expressing beta-lactamase OXA-48 and SHV-5 by Etest method in presence of beta-lactamase inhibitor clavulanic acid; outline: as §2
Escherichia coli [28] = test: Antimicrobial activity against Escherichia coli isolate J53 harboring pEnc2 containing beta-lactamase OXA-48 located within transposon Tn1999 by Etest method; outline: as §1
Klebsiella pneumoniae [29] = test: Antimicrobial activity against Klebsiella pneumoniae isolate Kp11978 expressing beta-lactamase OXA-48, SHV-2a and TEM-1 by Etest method
Escherichia coli [30] = test: Antimicrobial activity against Escherichia coli isolate J53 harboring pEnc2 containing beta-lactamase OXA-48 located within transposon Tn1999 by Etest method in presence of beta-lactamase inhibitor clavulanic acid; outline: as §1
Enterobacter cloacae [31] = test: Antimicrobial activity against Enterobacter cloacae isolate 2 expressing beta-lactamase OXA-48 and SHV-5 by Etest method in presence of beta-lactamase inhibitor clavulanic acid; outline: as §2
Escherichia coli [32] = test: Antimicrobial activity against Escherichia coli isolate J53 harboring pEcA containing beta-lactamase OXA-48 located within transposon Tn1999.2 by Etest method; outline: as §1
Escherichia coli [33] = test: Antimicrobial activity against Escherichia coli isolate J53 harboring pE containing beta-lactamase OXA-48 located within transposon Tn1999.2 by Etest method in presence of beta-lactamase inhibitor clavulanic acid; outline: as §1
Escherichia coli [34] = test: Antimicrobial activity against Escherichia coli isolate J53 harboring p7A containing beta-lactamase OXA-48 located within transposon Tn1999 by Etest method; outline: as §1
Klebsiella pneumoniae [35] = test: Antimicrobial activity against Klebsiella pneumoniae isolate KpBEL expressing beta-lactamase OXA-48 by Etest method in presence of beta-lactamase inhibitor clavulanic acid; outline: as §2
Escherichia coli [36] = test: Antimicrobial activity against Escherichia coli isolate J53 by Etest method in presence of beta-lactamase inhibitor clavulanic acid
Escherichia coli [37] = test: Antimicrobial activity against Escherichia coli isolate J53 harboring pA-1 containing beta-lactamase OXA-48 located within transposon Tn1999 by Etest method in presence of beta-lactamase inhibitor clavulanic acid; outline: as §1
Klebsiella pneumoniae [38] = test: Antimicrobial activity against Klebsiella pneumoniae isolate KpBEL expressing beta-lactamase OXA-48 by Etest method; outline: as §2
Klebsiella pneumoniae [39] = test: Antimicrobial activity against Klebsiella pneumoniae isolate KpBIC expressing beta-lactamase OXA-48 by Etest method in presence of beta-lactamase inhibitor clavulanic acid; outline: as §2

| SMILES | MIC (Escherichia coli [1]) | MIC (Escherichia coli [2]) | MIC (Klebsiella pneumoniae [3]) | MIC (Klebsiella pneumoniae [4]) | MIC (Escherichia coli [5]) | MIC (Escherichia coli [6]) | MIC (Escherichia coli [7]) | MIC (Klebsiella pneumoniae [8]) | MIC (Klebsiella pneumoniae [9]) | MIC (Klebsiella pneumoniae [10]) | MIC (Enterobacter cloacae [11]) | MIC (Escherichia coli [12]) | MIC (Escherichia coli [13]) | MIC (Klebsiella pneumoniae [14]) | MIC (Escherichia coli [15]) | MIC (Escherichia coli [16]) | MIC (Citrobacter freundii [17]) | MIC (Klebsiella pneumoniae [18]) | MIC (Citrobacter freundii [19]) | MIC (Klebsiella pneumoniae [20]) | also measured |
| --- | --- | --- | --- | --- | --- | --- | --- | --- | --- | --- | --- | --- | --- | --- | --- | --- | --- | --- | --- | --- | --- |
| CC1(C)S[C@@H]2[C@H](NC(=O)[C@H](N)c3ccc(O)cc3)C(=O)N2[C@H]1C(=O)O [AMOXICILLIN] | > 256 µg/mL | > 512 µg/mL | > 512 µg/mL | > 256 µg/mL | > 512 µg/mL | > 512 µg/mL | > 512 µg/mL | > 512 µg/mL | > 512 µg/mL | > 512 µg/mL | > 512 µg/mL | > 512 µg/mL | > 512 µg/mL | > 512 µg/mL | > 512 µg/mL | > 512 µg/mL | > 512 µg/mL | > 512 µg/mL | > 512 µg/mL | > 512 µg/mL | MIC (Escherichia coli [21]): 4 µg/mL (≈ 10.9 µM); MIC (Klebsiella pneumoniae [22]): > 512 µg/mL; MIC (Escherichia coli [23]): > 512 µg/mL; MIC (Escherichia coli [24]): 4 µg/mL (≈ 10.9 µM); MIC (Escherichia coli [25]): > 256 µg/mL; MIC (Klebsiella pneumoniae [26]): > 512 µg/mL; MIC (Klebsiella pneumoniae [27]): > 512 µg/mL; MIC (Escherichia coli [28]): > 512 µg/mL; MIC (Klebsiella pneumoniae [29]): > 512 µg/mL; MIC (Escherichia coli [30]): > 512 µg/mL; MIC (Enterobacter cloacae [31]): > 512 µg/mL; MIC (Escherichia coli [32]): > 256 µg/mL; MIC (Escherichia coli [33]): > 512 µg/mL; MIC (Escherichia coli [34]): > 512 µg/mL; MIC (Klebsiella pneumoniae [35]): > 256 µg/mL; MIC (Escherichia coli [36]): 4 µg/mL; MIC (Escherichia coli [37]): 128 µg/mL; MIC (Klebsiella pneumoniae [38]): > 256 µg/mL; MIC (Klebsiella pneumoniae [39]): > 512 µg/mL |
| CC1(C)S[C@@H]2[C@H](NC(=O)[C@H](C(=O)O)c3ccsc3)C(=O)N2[C@H]1C(=O)O [TICARCILLIN] | > 256 µg/mL | > 512 µg/mL | > 512 µg/mL | > 256 µg/mL | > 512 µg/mL | > 512 µg/mL | > 512 µg/mL | > 512 µg/mL | > 512 µg/mL | > 512 µg/mL | > 512 µg/mL | > 512 µg/mL | > 512 µg/mL | > 512 µg/mL | > 512 µg/mL | > 512 µg/mL | > 512 µg/mL | > 512 µg/mL | > 512 µg/mL | > 512 µg/mL | MIC (Escherichia coli [21]): 4 µg/mL (≈ 10.4 µM); MIC (Klebsiella pneumoniae [22]): > 512 µg/mL; MIC (Escherichia coli [23]): > 512 µg/mL; MIC (Escherichia coli [24]): 2 µg/mL (≈ 5.2 µM); MIC (Escherichia coli [25]): > 256 µg/mL; MIC (Klebsiella pneumoniae [26]): > 512 µg/mL; MIC (Klebsiella pneumoniae [27]): > 512 µg/mL; MIC (Escherichia coli [28]): > 512 µg/mL; MIC (Klebsiella pneumoniae [29]): > 512 µg/mL; MIC (Escherichia coli [30]): > 512 µg/mL; MIC (Enterobacter cloacae [31]): > 512 µg/mL; MIC (Escherichia coli [32]): > 256 µg/mL; MIC (Escherichia coli [33]): > 512 µg/mL; MIC (Escherichia coli [34]): > 512 µg/mL; MIC (Klebsiella pneumoniae [35]): > 256 µg/mL; MIC (Escherichia coli [36]): 2 µg/mL; MIC (Escherichia coli [37]): 128 µg/mL; MIC (Klebsiella pneumoniae [38]): > 256 µg/mL; MIC (Klebsiella pneumoniae [39]): > 512 µg/mL |
